PRMT1 FP inh – PRMT1 methyltransferase inhibitors, primary screen, biochemical, fluorescence polarization. recombinant PRMT1, activity-based probe fluorescence polarization. actives 1.3% (n = 370,000). Protein arginine N-methyltransferase 1 (Homo sapiens), Q99873. inhibition, % at 2.79 µM;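 active means inhibition above about 21% made by adding two undisclosed values, limit read from the data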
Target sequence (Q99873 whole entry, looked up): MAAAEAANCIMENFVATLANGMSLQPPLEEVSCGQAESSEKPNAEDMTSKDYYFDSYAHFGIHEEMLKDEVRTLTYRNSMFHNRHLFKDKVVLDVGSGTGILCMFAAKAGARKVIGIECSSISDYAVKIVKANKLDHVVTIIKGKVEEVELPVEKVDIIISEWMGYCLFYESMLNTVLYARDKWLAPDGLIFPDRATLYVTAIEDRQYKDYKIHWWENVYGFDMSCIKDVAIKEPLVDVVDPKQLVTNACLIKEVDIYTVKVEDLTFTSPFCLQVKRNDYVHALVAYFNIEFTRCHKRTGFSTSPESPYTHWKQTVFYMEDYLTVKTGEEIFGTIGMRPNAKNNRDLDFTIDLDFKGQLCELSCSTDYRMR
mABHD4 FP – ABHD4 inhibitors, primary screen, biochemical, fluorescence polarization, mouse. actives 0.54% (n = 370,000). (Lyso)-N-acylphosphatidylethanolamine lipase (Mus musculus), Q8VD66. inhibition, % at 8.92 µM. purified mABHD4, FP-Rh probe fluorescence polarization. AID 720543, 2013;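 active means inhibition exceeding the mean over every tested compound plus 3 SD, cut at about 30% in these data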;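 further: 0% = plate median of compound wells and 100% = S159A mutant with DMSO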
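Assay system: Wild-type mouse ABHD4 protein | Medium: HEPES pH 7.0 buffer, 150 mM NaCl, 0.01% Pluronic F-127 | Incubation: Enzyme–compound pre-incubation 45 min, then probe 60 min, both 25 °C | Technique: Fluorescence polarization with parallel and perpendicular emission, 525/598 nm | Evaluation: % inhibition of FP-Rh probe binding versus controls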
TCR-CD3 inh – inhibitors of human TCR-CD3 interaction, primary screen, biochemical, fluorescence, TAMRA-labeled TCR probe. T-cell receptor (TCR). inhibition, % at 9.4 µM. actives 0.37% (n = 360,000);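 further: recombinant mutant TCR 2C K166C tagged with TAMRA read by polarization; 0% = receptor in buffer alone and 100% = receptor with positive control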
SIAE inh – human SIAE inhibitors, primary screen, biochemical, fluorescence polarization, FP-Rh probe, 1536-well HTS; inhibition, % at 9.66 µM; SIAE FP-Rh probe binding; actives 0.69% (n = 370,000); Sialate O-acetylesterase (Homo sapiens), Q9HAT2; AID 1053197, 2014;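 active means inhibition above a cutoff: mean of compounds within the control limits plus 3 SD of those, cut at about 17% in these data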;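 further: 0% = plate median of compound wells and 100% = probe without SIAE protein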
HTRA1 inhibitor – HTRA1 serine protease inhibitors, primary screen, biochemical, fluorescence polarization, HTS | Q92743 | recombinant HTRA1, FP-rhodamine activity-based probe | inhibition, % at 5.96 µM | actives 0.5% (n = 340,000) | AID 504803, 2011; in the data active means inhibition above about 36%;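 further: 0% = enzyme with DMSO and 100% = wells lacking enzyme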
HTRA1 conf – HTRA1 protease inhibitors, retest, confirmation, biochemical, fluorescence polarization; shares compounds with HTRA1 inhibitor; recombinant HTRA1, FP-rhodamine activity-based probe; actives 66% (n = 1,600); inhibition, % at 5.96 µM;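 active means mean inhibition over three repeats above a set limit taken from the earlier primary screen, cut at about 37% in these data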;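 further: 0% = HTRA1 with DMSO and 100% = wells lacking HTRA1; inhibitors block probe binding so polarization drops and inhibition rises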
BSA TAMRA ctr – compounds interfering with TAMRA-BSA probe, counter-screen for TCR-CD3 interaction inhibitor project, biochemical, fluorescence, TAMRA-labeled BSA. actives 10% (n = 1,200). shares compounds with TCR-CD3 inh. TAMRA-labeled BSA probe fluorescence counterscreen. inhibition, % at 9.4 µM; in the data active means inhibition above about 23%;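 further: 0% = buffer low control and 100% = reference high control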
TCR-CD3 inh conf – TCR-CD3 interaction inhibitors, retest, confirmation, biochemical, fluorescence, TAMRA-labeled TCR probe; AID 652036, 2013; inhibition, % at 9.4 µM; shares compounds with TCR-CD3 inh; TAMRA-labeled TCR probe fluorescence binding assay; actives 48% (n = 1,200)
PRMT1 confirm – PRMT1 methyltransferase inhibitors, confirmation, biochemical, fluorescence polarization, triplicate. recombinant His-PRMT1, activity-based probe fluorescence polarization. inhibition, % at 2.79 µM. actives 42% (n = 3,300). shares compounds with PRMT1 FP inh. AID 687036, 2013;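 active means mean inhibition across replicates above the hit cutoff derived for the earlier primary screen, cut at about 22% in these data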
ABHD4 confirm – ABHD4 inhibitors, retest, confirmation, biochemical, fluorescence polarization, mouse. shares compounds with mABHD4 FP. purified mABHD4, FP-Rh probe fluorescence polarization. inhibition, % at 8.92 µM. actives 55% (n = 1,800). AID 720658, 2013;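 active means mean inhibition across replicates above the hit cutoff set in the primary screen, cut at about 30% in these data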;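 further: 0% = wild-type ABHD4 with DMSO and 100% = catalytically dead S159A mutant with DMSO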
SIAE inh conf – human SIAE inhibitors, retest, confirmation, biochemical, fluorescence polarization, FP-Rh probe, triplicate; shares compounds with SIAE inh; SIAE FP-Rh activity-based probe; inhibition, % at 9.66 µM; actives 13% (n = 2,300); AID 1117263, 2014;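 active means mean inhibition of the replicates above the hit cutoff set in the primary screen, cut at about 17% in these data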;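 further: 0% = SIAE with DMSO and probe and 100% = probe without SIAE; inhibitors lower polarization as more probe stays unbound to SIAE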
* marks the source's active call; other numbers are inactive results; x = no result shown. Only some compounds are listed: those with a hit (about 2.6% of all), similar ones and a draw of the others. Unless noted, no stated cut-off is given here; in the data, active means inhibition above about 19%; inactive means the rest.

SMILES	PRMT1 FP inh	mABHD4 FP	TCR-CD3 inh	SIAE inh	HTRA1 inhibitor	HTRA1 conf	ABHD4 confirm	SIAE inh conf	others
O=C(N/N=C/c1cc(Cl)c(O)c(Cl)c1)c1cc2c(ccc3ccccc32)o1	4	29	12	55*	46*	50*	x	41*
O=C(N/N=C\c1c(O)ccc2ccccc12)c1cncc(Br)c1	-4	34*	1	31*	53*	50*	25	6
CCCCCN1CCCCC(NC(=O)c2ccccc2C)C1=O (stereo not given)	3	5	x	3	x	x	x	x
N#C/C(=C\c1ccc(O)c(O)c1)C(=O)NCCCc1ccccc1	1	34*	2	14	66*	77*	52*	x
CC(NCc1ccco1)C(=O)N1CCCC1 (stereo not given)	4	0	x	4	x	x	x	x
CN1C(=O)[C@@](O)(c2cccn2C)c2cc(Cl)ccc21	2	5	x	-1	x	x	x	x
O=C(NCCc1c[nH]c2ccccc12)OCc1cn(-c2ccccc2Cl)nn1	5	-3	x	0	x	x	x	x
O=C(CSc1nc(O)cc(=O)n1-c1ccccc1)Nc1ccc2c3c(cccc13)CC2	6	-15	-4	-14	-82	x	x	x
Cc1ccc(NC(=O)CS(=O)CC(=O)Nc2ccccc2-c2ccc(C)o2)cc1 (stereo not given)	51*	45*	86*	33*	57*	-9	-2	9	BSA TAMRA ctr=6;TCR-CD3 inh conf=4
COC(=O)Nc1nnc(-c2ccco2)s1	1	5	2	7	x	x	x	x
COc1ccc2nc(C)cc(SCC(=O)N/N=C/c3ccc(O)cc3O)c2c1	17	2	-3	-6	-4	x	x	x
COc1cccc(C(=O)n2ccc3ccc(-c4ccc5ccn(Cc6ccc(C#N)cc6)c5c4)cc32)c1	6	-14	x	-5	x	x	x	x
O=C(NNc1c2ccccc2nc2ccccc12)c1ccccc1O	4	28	-1	19*	51*	39*	x	18*
Cn1cc(C(=O)N/N=C/c2c(O)ccc3ccccc23)ccc1=O	-3	31*	38*	30*	62*	42*	30*	9	BSA TAMRA ctr=-22;TCR-CD3 inh conf=24*
Nc1nc(Sc2ccc([N+](=O)[O-])c3nonc23)c2[nH]cnc2n1	89*	46*	7	17*	59*	71*	49*	0	PRMT1 confirm=84*
CCn1c(CSc2nnc(-c3ccncc3)n2C)nc2cc(C(=O)O)ccc21	1	23	89*	28*	66*	56*	x	39*	BSA TAMRA ctr=155*;TCR-CD3 inh conf=109*
O=C(N/N=C/c1c(O)ccc2ccccc12)c1cccc(C(F)(F)F)c1	2	21	11	25*	57*	58*	x	6
COc1ccc(-c2cc(C3CCN(c4cc(Cl)nc(N)n4)CC3)[nH]n2)cc1	-5	-10	3	-3	-27	x	x	x
O=[N+]([O-])c1cccc(N/N=C/c2cccc(O)c2O)c1	3	36*	7	23*	60*	74*	34*	-6
Oc1ccc(NCc2ccccc2OCc2ccccc2F)cc1	12	49*	11	34*	63*	21	50*	10
COc1ccc(CNc2cccc3[nH]c(C(F)(F)F)nc23)cc1OC	1	-2	3	19*	40*	12	x	4
CN1[C@H](Cc2ccccc2)COc2cccc(F)c2S1(=O)=O	1	-1	x	3	x	x	x	x
Cc1ccc(C(=O)N/N=C/c2c(O)ccc3ccccc23)cn1	-4	17	15	21*	62*	49*	x	3
CCOC(=O)C1Nc2ccc(Br)cc2C2C=CCC12 (stereo not given)	30*	53*	-4	20*	65*	2	52*	6	PRMT1 confirm=26*
O=C(O)CCCNc1cc(N2CCN(C(=O)c3ccco3)CC2)c2noc3c2c1C(=O)c1ccccc1-3	19	66*	79*	62*	52*	47*	43*	33*
SMILES	PRMT1 FP inh	mABHD4 FP	TCR-CD3 inh	SIAE inh	HTRA1 inhibitor	HTRA1 conf	ABHD4 confirm	SIAE inh conf	others
O=C(NC1CCCC1)c1ccc2nc[nH]c2c1	3	3	4	4	4	x	x	x
CN1CCC(N[C@@H](Cc2ccccc2)C(=O)NCC(c2ccccc2)c2ccccc2)(C(=O)NC2CCCCC2)CC1	-3	8	x	10	x	x	x	x
O=S(=O)(NCC(c1ccccc1)N1CCC(O)CC1)c1ccc(Cl)cc1 (stereo not given)	1	0	-1	-2	1	x	x	x
O=C(N/N=C/c1cc(Br)cc([N+](=O)[O-])c1O)c1ccc(NC(=O)c2ccc(F)cc2)cc1	1	16	58*	53*	51*	53*	x	0	BSA TAMRA ctr=-12;TCR-CD3 inh conf=51*
O=C(N/N=C/c1cc(Br)c(O)c(Br)c1)c1cc2c(ccc3ccccc32)o1	11	11	15	57*	46*	49*	x	26*
Cc1nc2ccccc2n2c(O)c(CC(=O)O)cc12	44*	30*	16	18*	55*	40*	74*	31*
COc1ccc(C2/C(=C(/O)c3ccc(C)cc3)C(=O)C(=O)N2C)cc1 (stereo not given)	4	1	2	12	-5	x	x	x
COC(=O)C1CN(Cc2cn(Cc3ccc(Cl)cc3)nn2)CCS(=O)(=O)N1Cc1ccc(OC)cc1 (stereo not given)	3	2	x	2	x	x	x	x
Oc1ccc(CCNc2c3ccccc3nc3ccccc23)cc1O	12	23	21*	19*	62*	84*	x	29*
CC1(C)CC(Nc2ccc(Nc3ccccc3)cc2)CC(C)(C)N1	23*	21	5	20*	42*	54*	x	6

Screening results deposited in PubChem by The Scripps Research Institute Molecular Screening Center.
